# Experimental data reported in PubChem BioAssay.
# Values without a mark were called inactive. The list shows a part of the results. Active and inactive are the calls of the source. Cut-off read from the data, not from the text of the source, unless noted: active = inhibition above about 36%; inactive = the rest.
# Columns and labels:
# [1] = system: transactivating tegument protein VP16 (Human herpesvirus 1); assay: VP16 transactivation reporter inhibitors, counter-screen for SRC2 inhibitor project, cell-based, luminescence, single concentration (AID 652007); conditions: cell-based VP16 transactivation luciferase reporter, at 8.9 µM, active compounds read high
# [2] = biological target: Nuclear receptor coactivator 2 (Homo sapiens) (UniProt Q15596); assay: SRC2 coactivator transcriptional activity inhibitors, confirmation, cell-based, luminescence, HEK293, triplicate (AID 652008;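 active = mean inhibition above 46.5%, the solvent-only control mean plus 3 SD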;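 note: 0% = DMSO-treated cells and 100% = Gossypol at 36 µM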); conditions: HEK293 GAL4-SRC2 luciferase reporter, at 8.9 µM, active compounds read high
# [3] = biological target: Nuclear receptor subfamily 5 group A member 2 (Homo sapiens) (UniProt O00482); assay: LRH-1 (NR5A2) inverse agonists, retest, confirmation, cell-based, luminescence (AID 651613; in the data active = inhibition above about 42%;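 note: HEK293T cells co-transfected with LRH-1 and StAR promoter luciferase reporter; 0% = vehicle wells and 100% = parental cells lacking receptor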); conditions: cell-based LRH-1 luciferase reporter, inverse agonism; at 3.6 µM; active compounds read high
# [4] = biological target: Steroidogenic factor 1 (Homo sapiens) (UniProt Q13285); assay: SF1 (NR5A1) inverse agonists, counter-screen for LRH-1 inverse agonist project, cell-based, luminescence, high throughput (AID 651614; in the data active = inhibition above about 44%;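 note: cells cotransfected with StAR promoter reporter and SF1 expression vector; 0% = vehicle on cells with receptor and 100% = vehicle on cells lacking receptor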); conditions: cell-based SF1 luciferase reporter, at 3.6 µM, active compounds read high
# [5] = system: DAF-12 nuclear receptor (Heterodera glycines), GAL4-LBD fusion; assay: H. glycines DAF-12 receptor agonists, confirmation, cell-based, luminescence, HEK293, GAL4-LBD fusion (AID 743050;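 active = mean activation over triplicate wells above the hit cutoff derived from the earlier primary screen, cut at about 11% in these data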;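 note: 0% = DMSO low control and 100% = 2 mM sodium butyrate high control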); conditions: HEK293 GAL4-hgDAF12 luciferase reporter, agonist mode; at 6.8 µM; active compounds read high
# [6] = biological target: Oxysterols receptor LXR-beta (Homo sapiens) (UniProt P55055); assay: LXR agonists, Gal4 luciferase reporter, confirmation, counter-screen for hgDAF-12 agonist project, cell-based, luminescence, HEK293, H. glycines campaign (AID 743051;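 active = mean activation of the triplicate above a set limit carried over from the primary screen, none filed active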); conditions: 24 h, at 6.8 µM, active compounds read high
# Procedure, shortened: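 System: Gal4-LXR luciferase reporter HEK293 cells / Compound: single nominal test compound dose of 6.8 µM / Times: 24 h exposure, 37 °C / Technique: One-Glo luminescence after 15 min / Read-out basis: % activation versus DMSO and positive controls / Benchmarks: DMSO low control, 0.68% final / Replication: n 3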
# [7] = StAR promoter reporter inhibitors, counter-screen for LRH-1 inverse agonist project, cell-based, luminescence, high throughput (AID 651611; in the data active = inhibition above about 28%); conditions: StAR promoter luciferase reporter counterscreen, at 3.6 µM, active compounds read high
# [8] = VP16 transactivation reporter inhibitors, counter-screen for LRH-1 inverse agonist project, cell-based, luminescence, high throughput (AID 651615; in the data active = inhibition above about 33%); conditions: Gal4-VP16 luciferase reporter cells, at 3.6 µM, active compounds read high
# [9] = compounds interfering with TAMRA-BSA probe, counter-screen for TCR-CD3 interaction inhibitor project, biochemical, fluorescence, TAMRA-labeled BSA (AID 652035; in the data active = inhibition above about 23%;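 note: 0% = buffer low control and 100% = reference high control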); conditions: TAMRA-labeled BSA probe fluorescence counterscreen; at 9.4 µM; active compounds read high
# [10] = system: T-cell receptor (TCR)-CD3 interaction, human; assay: TCR-CD3 interaction inhibitors, retest, confirmation, biochemical, fluorescence, TAMRA-labeled TCR probe (AID 652036; in the data active = inhibition above about 19%); conditions: TAMRA-labeled TCR probe fluorescence binding assay; at 9.4 µM; active compounds read high
# Sequence of Steroidogenic factor 1 (Homo sapiens) (Q13285 whole entry, looked up, the tested form may be a part): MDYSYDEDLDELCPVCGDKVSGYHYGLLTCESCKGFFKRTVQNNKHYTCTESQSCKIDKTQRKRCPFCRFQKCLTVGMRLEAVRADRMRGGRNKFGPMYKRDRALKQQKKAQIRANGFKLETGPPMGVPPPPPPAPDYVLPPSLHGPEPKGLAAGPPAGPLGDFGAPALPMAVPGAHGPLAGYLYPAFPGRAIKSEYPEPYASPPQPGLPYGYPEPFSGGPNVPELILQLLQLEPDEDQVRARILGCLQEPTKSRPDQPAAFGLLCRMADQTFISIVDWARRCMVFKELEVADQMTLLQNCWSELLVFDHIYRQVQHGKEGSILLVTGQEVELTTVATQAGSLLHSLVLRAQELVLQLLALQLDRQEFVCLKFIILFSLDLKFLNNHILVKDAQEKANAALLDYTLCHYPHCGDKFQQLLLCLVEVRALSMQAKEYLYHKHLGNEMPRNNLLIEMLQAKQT
# Sequence of Nuclear receptor coactivator 2 (Homo sapiens) (Q15596 whole entry, looked up, the tested form may be a part): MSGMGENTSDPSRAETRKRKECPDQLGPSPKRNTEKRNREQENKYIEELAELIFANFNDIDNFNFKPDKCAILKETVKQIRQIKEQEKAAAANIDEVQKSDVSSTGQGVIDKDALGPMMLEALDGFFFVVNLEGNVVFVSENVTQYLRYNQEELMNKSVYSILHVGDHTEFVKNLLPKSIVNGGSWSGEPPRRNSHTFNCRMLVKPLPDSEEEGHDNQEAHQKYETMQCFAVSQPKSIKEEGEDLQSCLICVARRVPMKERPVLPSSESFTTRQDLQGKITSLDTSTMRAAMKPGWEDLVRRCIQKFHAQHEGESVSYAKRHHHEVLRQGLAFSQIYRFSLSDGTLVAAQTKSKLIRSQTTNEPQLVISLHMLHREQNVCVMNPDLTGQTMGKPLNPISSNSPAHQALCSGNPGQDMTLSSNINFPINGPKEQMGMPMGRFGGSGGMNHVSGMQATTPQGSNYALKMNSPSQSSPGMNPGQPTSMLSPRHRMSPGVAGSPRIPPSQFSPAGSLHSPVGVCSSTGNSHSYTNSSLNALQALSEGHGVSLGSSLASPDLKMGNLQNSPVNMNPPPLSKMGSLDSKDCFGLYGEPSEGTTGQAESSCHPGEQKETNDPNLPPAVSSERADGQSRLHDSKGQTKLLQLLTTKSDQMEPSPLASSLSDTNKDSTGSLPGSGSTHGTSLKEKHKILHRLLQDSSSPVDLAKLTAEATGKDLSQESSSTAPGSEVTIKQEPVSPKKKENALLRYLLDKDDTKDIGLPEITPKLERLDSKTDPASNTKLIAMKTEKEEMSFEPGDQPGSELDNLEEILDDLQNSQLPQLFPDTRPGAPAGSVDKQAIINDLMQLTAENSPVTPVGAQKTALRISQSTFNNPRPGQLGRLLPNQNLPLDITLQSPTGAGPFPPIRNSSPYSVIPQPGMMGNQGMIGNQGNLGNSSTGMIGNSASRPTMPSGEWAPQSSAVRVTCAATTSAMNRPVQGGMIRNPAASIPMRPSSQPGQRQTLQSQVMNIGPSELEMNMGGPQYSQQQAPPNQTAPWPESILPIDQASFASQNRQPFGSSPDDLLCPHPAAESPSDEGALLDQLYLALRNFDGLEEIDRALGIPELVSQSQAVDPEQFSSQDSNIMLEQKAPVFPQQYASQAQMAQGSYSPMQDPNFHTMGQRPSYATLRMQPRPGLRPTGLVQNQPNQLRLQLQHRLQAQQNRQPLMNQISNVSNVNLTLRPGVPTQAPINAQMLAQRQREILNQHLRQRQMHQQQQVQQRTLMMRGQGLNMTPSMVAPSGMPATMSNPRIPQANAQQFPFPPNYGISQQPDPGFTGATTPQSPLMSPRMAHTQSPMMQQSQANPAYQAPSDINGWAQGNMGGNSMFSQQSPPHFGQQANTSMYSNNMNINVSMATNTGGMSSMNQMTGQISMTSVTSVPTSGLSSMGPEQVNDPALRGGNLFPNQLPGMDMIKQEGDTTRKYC
# Sequence of Nuclear receptor subfamily 5 group A member 2 (Homo sapiens) (O00482 whole entry, looked up): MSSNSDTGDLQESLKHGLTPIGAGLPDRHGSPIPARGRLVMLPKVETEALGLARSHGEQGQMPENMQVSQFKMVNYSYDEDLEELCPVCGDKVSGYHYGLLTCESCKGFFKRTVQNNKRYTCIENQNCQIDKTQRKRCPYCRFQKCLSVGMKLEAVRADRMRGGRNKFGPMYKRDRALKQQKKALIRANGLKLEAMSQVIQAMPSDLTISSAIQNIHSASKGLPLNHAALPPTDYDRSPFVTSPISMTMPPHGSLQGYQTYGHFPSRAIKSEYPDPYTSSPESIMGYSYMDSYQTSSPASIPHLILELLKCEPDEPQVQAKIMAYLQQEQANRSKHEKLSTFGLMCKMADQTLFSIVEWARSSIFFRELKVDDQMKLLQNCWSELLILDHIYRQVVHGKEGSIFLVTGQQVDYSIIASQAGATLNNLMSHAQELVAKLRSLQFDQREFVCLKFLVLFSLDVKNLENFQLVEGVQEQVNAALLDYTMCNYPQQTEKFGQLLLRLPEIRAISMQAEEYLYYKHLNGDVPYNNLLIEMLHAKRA
# Sequence of Oxysterols receptor LXR-beta (Homo sapiens) (P55055 whole entry, looked up, the tested form may be a part): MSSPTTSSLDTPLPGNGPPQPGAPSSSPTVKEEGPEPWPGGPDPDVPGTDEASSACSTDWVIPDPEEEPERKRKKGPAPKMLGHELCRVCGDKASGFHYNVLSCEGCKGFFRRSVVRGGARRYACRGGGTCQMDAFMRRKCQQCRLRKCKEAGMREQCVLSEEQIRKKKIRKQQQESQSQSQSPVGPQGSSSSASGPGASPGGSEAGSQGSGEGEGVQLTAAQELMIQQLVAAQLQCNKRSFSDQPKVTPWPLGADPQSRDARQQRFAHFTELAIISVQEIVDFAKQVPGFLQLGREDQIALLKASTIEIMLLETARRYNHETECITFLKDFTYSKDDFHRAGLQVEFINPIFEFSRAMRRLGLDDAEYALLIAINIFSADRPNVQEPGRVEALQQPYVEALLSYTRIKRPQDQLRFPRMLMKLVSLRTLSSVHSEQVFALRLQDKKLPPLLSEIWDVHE
structure (smiles),measurement,setting,value
CN(Cc1cccc(-c2cccnc2)c1)C(=O)Oc1ccc([N+](=O)[O-])cc1,inhibition,[1],2.36%
same,inhibition,[2],49.7% (active)
CCOP(=O)(OCC)c1cccc(OP(=O)(c2cccc([N+](=O)[O-])c2)c2cccc([N+](=O)[O-])c2)c1,inhibition,[1],-4.6%
same,inhibition,[2],-32.1%
Cc1ccc(N2C(=O)NC(=O)C(CCc3ccccn3)(Cc3ccc(F)cc3)C2=O)cc1 (stereo not drawn),inhibition,[1],-10.7%
same,inhibition,[2],7.3%
C[C@@H]1C[C@@H]([C@H](O)CC2CC(=O)NC(=O)C2)C(=O)[C@@H](C)C1,inhibition,[3],109% (active)
same,inhibition,[4],97.9% (active)
same,inhibition,[1],48% (active)
same,inhibition,[2],59.3% (active)
COC(=O)C1=C(C(=O)OC)C2c3ccccc3C1c1ccccc12,inhibition,[1],12.3%
same,inhibition,[2],2.05%
O=C(N/N=C/c1c(O)n(Cc2ccccc2)c(=O)[nH]c1=O)c1ccccc1,activation,[5],1.81%
same,activation,[6],0.01%
CC1OC(OC2C=C3CCC4C(CCC5(C)C(c6ccc(=O)oc6)CCC45O)C3(C)CC2)C(O)C(OC2OC(CO)C(O)C(O)C2O)C1O (stereo not drawn),inhibition,[7],95.6% (active)
same,inhibition,[3],110% (active)
same,inhibition,[4],97.2% (active)
same,inhibition,[8],94.4% (active)
same,inhibition,[1],63.6% (active)
same,inhibition,[2],48.1% (active)
COc1ccc(S(=O)(=O)N2Cc3cnnn3-c3ccccc3C2C#N)cc1 (stereo not drawn),inhibition,[1],1.55%
same,inhibition,[2],-21%
O=[N+]([O-])c1ccc(N2CCCC(C(F)(F)F)C2)c2ccncc12 (stereo not drawn),inhibition,[1],10.6%
same,inhibition,[2],34.3%
COc1cc(CC(C)N)c(OC)cc1I (stereo not drawn),inhibition,[1],-16.9%
same,inhibition,[2],8.7%
c1cncc(-c2ccc3n2Cc2cnnn2-c2ccccc2-3)c1,inhibition,[1],11%
same,inhibition,[2],21.8%
CCOP(=O)(OCC)C1(O)C(=O)Nc2ccc(Br)cc21 (stereo not drawn),inhibition,[1],-7%
same,inhibition,[2],-5.26%
Oc1ccc(-[n+]2c(-c3ccccc3)cc(-c3ccccc3)cc2-c2ccccc2)cc1,inhibition,[1],35.3%
same,inhibition,[2],33.1%
CC(=O)OC(C)(C)/C=C/C(=O)C(C)(O)C1[C@H](O)C[C@@]2(C)C3CC=C4C(CC[C@@H](O)C4(C)C)[C@]3(CO)C(=O)C[C@]12C (stereo partly drawn),inhibition,[1],31.1%
same,inhibition,[2],55.2% (active)
O=C1NC(=O)N(Cc2ccco2)C(=O)/C1=C/C=C/c1ccco1,inhibition,[1],8.52%
same,inhibition,[2],-57.3%
CC/C(=N\NC(=O)c1ccccc1O)c1c(O)n(Cc2ccccc2)c(=O)[nH]c1=O,inhibition,[9],-6.16%
same,inhibition,[10],29.4% (active)
Cc1nc2cc(-c3cccc(F)c3)nn2c(C)c1CCC(=O)N1CCC2(CC1)OCCO2,inhibition,[1],-18.5%
same,inhibition,[2],40%
Cc1nc2cc(-c3ccc(Cl)cc3)nn2c(C)c1CCC(=O)N1CCC2(CC1)OCCO2,inhibition,[1],16.4%
same,inhibition,[2],70.5% (active)
CC(=O)O[C@H]1C[C@@H]2OC3C=C(C)CCC3(C)[C@@]1(C)[C@@]21CO1 (stereo partly drawn),inhibition,[7],95.6% (active)
same,inhibition,[3],109% (active)
same,inhibition,[4],96.8% (active)
same,inhibition,[8],96.8% (active)
same,inhibition,[1],79.3% (active)
same,inhibition,[2],77.9% (active)
